We go through one compound from ChEMBL document CHEMBL4811225 (J Med Chem, 2021).

In assay [1] the target is Neuronal acetylcholine receptor; alpha3/beta2 (Rattus norvegicus, UniProt P04757+P12390). The class given is cell-based, Oocyte.
For assay [2], the target named is Neuronal acetylcholine receptor subunit alpha-7 (Rattus norvegicus) (UniProt Q05941). Put plainly: Inhibition of rat alpha7 nAChR expressed in Xenopus laevis oocytes assessed as inhibition of acetylcholine-induced current response at 10 uM by two-electrode voltage-clamp method relative to control. Format: cell-based. Particulars: Oocyte. The method in brief: (§1)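 Stage IV–V X. laevis oocytes expressing equal-ratio cRNAs of α2β4, α3β4, α4β4 or α7 subunits; TEVC 1–5 days after injection. ACh 300 μM, 1 s at 60 s intervals. 10 μM peptide as 5 min static bath, normalized to ACh response after 5 min bath of control saline; mean ± SD, n = 4.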
In general terms: Two-electrode voltage clamp holds a large cell at a set potential and records current.

Assay [3] concerns the target Neuronal acetylcholine receptor; alpha2/beta2 (Rattus norvegicus) (UniProt P12389+P12390). Put plainly: Inhibition of rat alpha2beta2 nAChR expressed in Xenopus laevis oocytes assessed as inhibition of acetylcholine-induced current response at 10 uM by two-electrode voltage-clamp method relative to control. Format: cell-based. Particulars: Oocyte. The method in brief: (§2)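 Oocytes (stage IV–V) injected with equal-ratio cRNAs of cloned subunits; TEVC 1–5 days post-injection. ACh 100 μM for β2-containing and α9α10 subtypes, 1 s pulses every 60 s. Peptide 10 μM in 5 min static bath; response normalized to ACh response after 5 min control-saline bath; mean ± SD, n = 4.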

Assay [4] addresses Neuronal acetylcholine receptor; alpha9/alpha10 (Homo sapiens, UniProt Q9GZZ6+Q9UGM1). Put plainly: Inhibition of human alpha9alpha10 nAChR expressed in Xenopus laevis oocytes assessed as inhibition of acetylcholine-induced current response by two-electrode voltage-clamp method. The class given is cell-based, Oocyte. The method in brief: (§3)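 Two-electrode voltage clamp of stage IV–V oocytes 1–5 days after equal-ratio cRNA injection; ACh 100 μM (β2-containing subtypes, α9α10), 1 s every 60 s in frog saline. Peptide perfused up to 1 μM, responses normalized to mean of three control responses; above 1 μM, 5 min static bath. IC50 with 95% CI; n = oocytes.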

The target of assay [5] is Nicotinic acetylcholine receptor alpha6/alpha3/beta4 (Homo sapiens, UniProt P30926+P32297+Q15825). Particulars: Oocyte.
A further assay is filed under the species Rattus norvegicus. Put plainly: Selectivity ratio of IC50 for rat alpha3beta4 nAChR to IC50 for rat alpha6/alpha3beta4 nAChR. In a few lines:
(§4)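 Ratio of each subtype's IC50, from TEVC inhibition of ACh-evoked currents in X. laevis oocytes, to the IC50 at the same species' α6/α3β4 nAChR; IC50 values with 95% CI, n = number of oocytes.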

Assay [6] concerns the target Neuronal acetylcholine receptor; alpha4/beta2 (Homo sapiens, UniProt P17787+P43681). The assay can be described thus: Inhibition of human alpha4beta2 nAChR expressed in Xenopus laevis oocytes assessed as inhibition of acetylcholine-induced current response by two-electrode voltage-clamp method. Format: cell-based, Oocyte. The method in brief:
as §3

In assay [7] the target is Nicotinic acetylcholine receptor alpha9/alpha10 (Rattus norvegicus, UniProt P43144+Q9JLB5). The assay can be described thus: Inhibition of rat alpha9alpha10 nAChR expressed in Xenopus laevis oocytes assessed as inhibition of acetylcholine-induced current response by two-electrode voltage-clamp method. Format: cell-based, Oocyte. In a few lines: as §3
The target in assay [8] is Neuronal acetylcholine receptor; alpha3/beta2 (Homo sapiens, UniProt P17787+P32297). Put plainly: Inhibition of human alpha3beta2 nAChR expressed in Xenopus laevis oocytes assessed as inhibition of acetylcholine-induced current response at 10 uM by two-electrode voltage-clamp method relative to control. The class given is cell-based. As to conditions: Oocyte. The method in brief:
as §2

The target of assay [9] is T1, Neuronal acetylcholine receptor; alpha2/beta4 (Homo sapiens, UniProt P30926+Q15822). The assay can be described thus: Inhibition of human alpha2beta4 nAChR expressed in Xenopus laevis oocytes assessed as inhibition of acetylcholine-induced current response by two-electrode voltage-clamp method. The class given is cell-based, Oocyte. The method in brief: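 TEVC on stage IV–V oocytes 1–5 days after equal-ratio cRNA injection (α2β4, α3β4, α4β4, α7). ACh 300 μM, 1 s pulses at 60 s intervals under frog saline perfusion. Peptide perfused to 1 μM, normalized to average of three control responses; higher concentrations by 5 min static bath. IC50 with 95% CI, n oocytes.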

Assay [10] deals with Neuronal acetylcholine receptor; alpha3/beta2 (Rattus norvegicus) (UniProt P04757+P12390). The assay can be described thus: Inhibition of rat alpha3beta2 nAChR expressed in Xenopus laevis oocytes assessed as inhibition of acetylcholine-induced current response at 10 uM by two-electrode voltage-clamp method relative to control. The class given is cell-based. As to conditions: Oocyte. The method in brief:
as §2

Assay [11] addresses Neuronal acetylcholine receptor subunit alpha-6/alpha-3 (Homo sapiens) (UniProt P32297+Q15825). Put plainly: Inhibition of human alpha6beta4 nAChR expressed in Xenopus laevis oocytes assessed as recovery of acethylcholine-evoked currents at 10 uM treated for 10 mins followed by compound washout by two-electrode voltage-clamp method relative to control. The class given is cell-based. Also noted: scale not given: the % may be the effect or the level left. Particulars: Oocyte.

In assay [12] the target is Neuronal acetylcholine receptor; alpha4/beta2 (Rattus norvegicus, UniProt P09483+P12390). Format: cell-based, Oocyte.
The target in assay [13] is T1, Neuronal acetylcholine receptor; alpha2/beta4. The assay can be described thus: Inhibition of human alpha2beta4 nAChR expressed in Xenopus laevis oocytes assessed as inhibition of acetylcholine-induced current response at 10 uM by two-electrode voltage-clamp method relative to control. The class given is cell-based. As to conditions: Oocyte. The method in brief:
as §1

In assay [14] the target is Nicotinic acetylcholine receptor alpha6/alpha3/beta4 (Rattus norvegicus) (UniProt P04757+P12392+P43143). The assay can be described thus: Inhibition of rat alpha6beta4 nAChR expressed in Xenopus laevis oocytes assessed as recovery of acethylcholine-evoked currents at 10 uM treated for 10 mins followed by compound washout by two-electrode voltage-clamp method relative to control. Format: cell-based. Also noted: scale not given: the % may be the effect or the level left. Particulars: Oocyte.

Assay [15] has as its target Nicotinic acetylcholine receptor alpha6/alpha3/beta4 (Rattus norvegicus, UniProt P04757+P12392+P43143). The class given is cell-based, Oocyte.
For assay [16], the target named is Neuronal acetylcholine receptor; alpha2/beta2 (Homo sapiens, UniProt P17787+Q15822). The assay can be described thus: Inhibition of human alpha2beta2 nAChR expressed in Xenopus laevis oocytes assessed as inhibition of acetylcholine-induced current response by two-electrode voltage-clamp method. The class given is cell-based, Oocyte. The method in brief:
as §3

The species entered for another assay is Homo sapiens. The assay can be described thus: Selectivity ratio of IC50 for human alpha7 nAChR to IC50 for human alpha6/alpha3beta4 nAChR. In a few lines: as §4
Assay [17] has as its target Neuronal acetylcholine receptor; alpha4/beta4 (Rattus norvegicus) (UniProt P09483+P12392). Put plainly: Inhibition of rat alpha4beta4 nAChR expressed in Xenopus laevis oocytes assessed as inhibition of acetylcholine-induced current response at 10 uM by two-electrode voltage-clamp method relative to control. Particulars: Oocyte. The class given is cell-based. The method in brief: as §1

Assay [18] concerns the target Neuronal acetylcholine receptor; alpha2/beta2 (Rattus norvegicus, UniProt P12389+P12390). The assay can be described thus: Inhibition of rat alpha2beta2 nAChR expressed in Xenopus laevis oocytes assessed as inhibition of acetylcholine-induced current response by two-electrode voltage-clamp method. The class given is cell-based, Oocyte. In a few lines: as §3
Assay [19] deals with Nicotinic acetylcholine receptor alpha9/alpha10 (Rattus norvegicus) (UniProt P43144+Q9JLB5). The assay can be described thus: Inhibition of rat alpha9alpha10 nAChR expressed in Xenopus laevis oocytes assessed as inhibition of acetylcholine-induced current response at 10 uM by two-electrode voltage-clamp method relative to control. As to conditions: Oocyte. The class given is cell-based. In a few lines:
as §2

In assay [20] the target is Neuronal acetylcholine receptor; alpha4/beta2 (Rattus norvegicus) (UniProt P09483+P12390). Put plainly: Inhibition of rat alpha4beta2 nAChR expressed in Xenopus laevis oocytes assessed as inhibition of acetylcholine-induced current response at 10 uM by two-electrode voltage-clamp method relative to control. The class given is cell-based. As to conditions: Oocyte. The method in brief:
as §2

SMILES strings stand for the structures. Where a SMILES comes first, the peptide text is derived from it. Bridges are numbered along the chain shown (N, C = ends).

The IC50 is the concentration needed to halve the response being measured. As usually defined, the inhibition is the relative decrease from the control value, in per cent.

Neuronal acetylcholine receptor; alpha9/alpha10, sequence (Q9UGM1 whole entry, the tested form may be a part): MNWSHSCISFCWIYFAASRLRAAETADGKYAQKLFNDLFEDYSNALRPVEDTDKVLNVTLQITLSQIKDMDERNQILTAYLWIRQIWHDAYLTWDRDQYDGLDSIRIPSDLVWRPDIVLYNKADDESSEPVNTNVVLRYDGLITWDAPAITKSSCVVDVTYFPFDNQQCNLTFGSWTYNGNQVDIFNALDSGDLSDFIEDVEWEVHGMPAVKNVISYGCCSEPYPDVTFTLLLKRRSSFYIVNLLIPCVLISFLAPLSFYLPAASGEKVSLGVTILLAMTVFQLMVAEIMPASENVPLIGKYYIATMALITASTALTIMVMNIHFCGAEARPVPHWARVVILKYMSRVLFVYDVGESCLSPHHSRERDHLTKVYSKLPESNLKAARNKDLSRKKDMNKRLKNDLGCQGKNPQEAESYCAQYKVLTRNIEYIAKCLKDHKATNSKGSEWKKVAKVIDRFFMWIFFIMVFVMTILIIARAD
Neuronal acetylcholine receptor; alpha9/alpha10, sequence (Q9GZZ6 whole entry, the tested form may be a part): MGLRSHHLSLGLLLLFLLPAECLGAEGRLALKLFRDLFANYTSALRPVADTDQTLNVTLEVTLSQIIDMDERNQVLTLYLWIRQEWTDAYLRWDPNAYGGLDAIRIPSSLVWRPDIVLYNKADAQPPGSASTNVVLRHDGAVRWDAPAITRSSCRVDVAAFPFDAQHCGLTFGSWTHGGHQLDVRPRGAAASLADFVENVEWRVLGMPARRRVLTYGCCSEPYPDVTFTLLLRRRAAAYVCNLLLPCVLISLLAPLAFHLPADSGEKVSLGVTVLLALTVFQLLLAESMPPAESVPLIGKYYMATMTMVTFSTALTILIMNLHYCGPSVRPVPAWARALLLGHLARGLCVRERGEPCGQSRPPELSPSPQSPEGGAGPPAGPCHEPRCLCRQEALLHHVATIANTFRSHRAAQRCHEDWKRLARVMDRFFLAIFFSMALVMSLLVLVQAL
Neuronal acetylcholine receptor; alpha4/beta2 (Rattus norvegicus, UniProt P09483+P12390), sequence (P09483 whole entry): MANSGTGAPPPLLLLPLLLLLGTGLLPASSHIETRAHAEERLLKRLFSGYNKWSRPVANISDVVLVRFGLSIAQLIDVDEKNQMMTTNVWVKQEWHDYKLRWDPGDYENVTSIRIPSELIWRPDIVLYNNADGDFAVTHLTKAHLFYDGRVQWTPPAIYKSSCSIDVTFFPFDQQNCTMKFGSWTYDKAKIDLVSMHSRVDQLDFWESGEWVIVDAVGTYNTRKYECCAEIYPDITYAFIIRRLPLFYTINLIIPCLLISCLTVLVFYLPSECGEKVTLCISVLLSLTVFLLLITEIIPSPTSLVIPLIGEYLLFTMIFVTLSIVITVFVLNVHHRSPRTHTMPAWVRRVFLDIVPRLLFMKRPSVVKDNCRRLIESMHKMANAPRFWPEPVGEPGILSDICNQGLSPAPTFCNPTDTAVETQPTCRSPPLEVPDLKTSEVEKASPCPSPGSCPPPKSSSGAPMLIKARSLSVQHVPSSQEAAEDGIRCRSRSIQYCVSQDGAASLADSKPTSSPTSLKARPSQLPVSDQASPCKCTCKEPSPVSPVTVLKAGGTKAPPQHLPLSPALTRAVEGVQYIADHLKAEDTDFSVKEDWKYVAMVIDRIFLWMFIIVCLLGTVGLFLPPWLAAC
Neuronal acetylcholine receptor; alpha4/beta2 (Rattus norvegicus, UniProt P09483+P12390), sequence (P12390 whole entry): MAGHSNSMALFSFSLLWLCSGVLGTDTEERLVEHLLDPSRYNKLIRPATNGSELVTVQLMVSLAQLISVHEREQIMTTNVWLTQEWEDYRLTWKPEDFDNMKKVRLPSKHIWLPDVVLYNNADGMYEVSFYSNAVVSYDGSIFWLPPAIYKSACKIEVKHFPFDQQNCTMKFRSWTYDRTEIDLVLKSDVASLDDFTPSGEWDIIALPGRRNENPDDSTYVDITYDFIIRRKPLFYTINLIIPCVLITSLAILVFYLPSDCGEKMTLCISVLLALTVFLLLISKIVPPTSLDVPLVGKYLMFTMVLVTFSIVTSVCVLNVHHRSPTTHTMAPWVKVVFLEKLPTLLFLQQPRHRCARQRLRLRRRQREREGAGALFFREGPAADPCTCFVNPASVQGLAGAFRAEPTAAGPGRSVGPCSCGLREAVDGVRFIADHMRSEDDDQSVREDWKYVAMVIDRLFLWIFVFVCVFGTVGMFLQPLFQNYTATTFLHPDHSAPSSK
Nicotinic acetylcholine receptor alpha9/alpha10, sequence (P43144 whole entry): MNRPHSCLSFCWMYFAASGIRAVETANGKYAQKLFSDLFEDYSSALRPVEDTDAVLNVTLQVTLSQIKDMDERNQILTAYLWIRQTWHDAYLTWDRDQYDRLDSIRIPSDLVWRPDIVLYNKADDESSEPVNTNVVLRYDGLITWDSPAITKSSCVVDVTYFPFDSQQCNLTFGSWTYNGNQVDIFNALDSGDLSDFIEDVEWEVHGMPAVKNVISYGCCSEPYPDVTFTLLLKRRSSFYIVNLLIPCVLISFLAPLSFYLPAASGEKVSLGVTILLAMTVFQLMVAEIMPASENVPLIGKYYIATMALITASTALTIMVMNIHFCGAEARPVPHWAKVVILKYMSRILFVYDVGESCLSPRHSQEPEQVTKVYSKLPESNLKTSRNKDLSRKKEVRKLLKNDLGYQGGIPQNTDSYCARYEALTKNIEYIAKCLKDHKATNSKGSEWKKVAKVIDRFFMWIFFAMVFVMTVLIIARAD
Nicotinic acetylcholine receptor alpha9/alpha10, sequence (Q9JLB5 whole entry): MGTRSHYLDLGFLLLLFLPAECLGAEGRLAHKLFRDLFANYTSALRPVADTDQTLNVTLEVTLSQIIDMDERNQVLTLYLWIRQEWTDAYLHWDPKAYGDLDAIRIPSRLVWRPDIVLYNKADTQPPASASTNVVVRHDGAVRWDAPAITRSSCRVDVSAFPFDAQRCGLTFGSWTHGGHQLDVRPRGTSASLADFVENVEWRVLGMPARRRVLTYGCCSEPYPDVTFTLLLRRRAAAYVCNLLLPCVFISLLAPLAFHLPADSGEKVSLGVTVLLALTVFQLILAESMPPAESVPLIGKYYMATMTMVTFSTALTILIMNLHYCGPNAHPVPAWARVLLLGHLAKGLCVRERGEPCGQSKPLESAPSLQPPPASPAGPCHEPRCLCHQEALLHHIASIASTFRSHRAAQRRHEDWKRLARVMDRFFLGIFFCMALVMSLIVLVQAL
Nicotinic acetylcholine receptor alpha6/alpha3/beta4 (Rattus norvegicus, UniProt P04757+P12392+P43143), sequence (P04757 whole entry): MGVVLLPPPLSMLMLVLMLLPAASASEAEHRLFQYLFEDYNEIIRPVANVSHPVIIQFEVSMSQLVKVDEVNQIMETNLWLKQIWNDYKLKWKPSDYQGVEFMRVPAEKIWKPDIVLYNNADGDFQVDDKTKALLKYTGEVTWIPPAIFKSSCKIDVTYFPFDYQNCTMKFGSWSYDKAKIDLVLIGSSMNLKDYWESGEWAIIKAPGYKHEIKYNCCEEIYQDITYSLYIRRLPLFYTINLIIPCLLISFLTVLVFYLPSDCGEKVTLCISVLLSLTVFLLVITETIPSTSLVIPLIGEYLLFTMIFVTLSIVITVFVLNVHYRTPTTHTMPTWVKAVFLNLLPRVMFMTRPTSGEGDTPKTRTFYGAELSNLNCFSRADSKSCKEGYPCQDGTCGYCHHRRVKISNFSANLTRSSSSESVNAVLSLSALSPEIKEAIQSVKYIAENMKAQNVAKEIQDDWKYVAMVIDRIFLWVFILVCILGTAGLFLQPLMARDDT
Nicotinic acetylcholine receptor alpha6/alpha3/beta4 (Rattus norvegicus, UniProt P04757+P12392+P43143), sequence (P12392 whole entry): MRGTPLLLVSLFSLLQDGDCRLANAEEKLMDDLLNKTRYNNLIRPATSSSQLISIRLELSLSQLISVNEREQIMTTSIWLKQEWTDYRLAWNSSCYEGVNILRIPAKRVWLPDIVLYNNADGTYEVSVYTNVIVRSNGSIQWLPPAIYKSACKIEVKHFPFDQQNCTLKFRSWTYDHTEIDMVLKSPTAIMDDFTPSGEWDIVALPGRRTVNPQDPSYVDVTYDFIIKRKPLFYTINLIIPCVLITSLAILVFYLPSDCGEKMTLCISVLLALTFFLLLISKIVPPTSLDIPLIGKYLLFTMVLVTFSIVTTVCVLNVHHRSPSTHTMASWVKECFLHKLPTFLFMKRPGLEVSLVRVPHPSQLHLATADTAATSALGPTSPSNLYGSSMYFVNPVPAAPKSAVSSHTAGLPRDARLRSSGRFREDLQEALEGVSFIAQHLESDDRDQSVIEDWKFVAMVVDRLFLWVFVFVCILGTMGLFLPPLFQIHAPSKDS
Nicotinic acetylcholine receptor alpha6/alpha3/beta4 (Rattus norvegicus, UniProt P04757+P12392+P43143), sequence (P43143 whole entry): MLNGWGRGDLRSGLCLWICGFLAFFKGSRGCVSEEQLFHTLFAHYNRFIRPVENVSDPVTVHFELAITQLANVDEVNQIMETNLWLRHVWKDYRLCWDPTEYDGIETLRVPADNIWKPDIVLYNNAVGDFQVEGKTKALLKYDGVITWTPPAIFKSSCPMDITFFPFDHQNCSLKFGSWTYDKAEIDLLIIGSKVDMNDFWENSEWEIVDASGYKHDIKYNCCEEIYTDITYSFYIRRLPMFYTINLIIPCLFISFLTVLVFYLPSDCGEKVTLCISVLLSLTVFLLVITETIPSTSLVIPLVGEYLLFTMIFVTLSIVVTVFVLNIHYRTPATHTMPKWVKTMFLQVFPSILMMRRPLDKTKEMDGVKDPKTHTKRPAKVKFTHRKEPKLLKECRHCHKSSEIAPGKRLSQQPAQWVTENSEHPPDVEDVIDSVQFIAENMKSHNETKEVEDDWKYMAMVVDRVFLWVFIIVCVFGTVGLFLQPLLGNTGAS
Neuronal acetylcholine receptor; alpha3/beta2 (Rattus norvegicus, UniProt P04757+P12390), sequence (P04757 whole entry): as the sequence (P04757 whole entry) above
Neuronal acetylcholine receptor; alpha3/beta2 (Rattus norvegicus, UniProt P04757+P12390), sequence (P12390 whole entry): as the sequence (P12390 whole entry) above

As to `CC[C@H](C)[C@@H]1NC(=O)[C@H](CCC(=O)O)NC(=O)[C@@H]2CCCN2C(=O)[C@H](Cc2cnc[nH]2)NC(=O)[C@H](CC(N)=O)NC(=O)[C@H](C(C)C)NC(=O)[C@H](CC(N)=O)NC(=O)[C@@H]2CSSC[C@H](NC(=O)CN)C(=O)N[C@@H](CSSC[C@@H](C(N)=O)NC1=O)C(=O)N[C@@H](CO)C(=O)N[C@@H](Cc1cnc[nH]1)C(=O)N1CCC[C@H]1C(=O)N[C@@H](C(C)C)C(=O)N2` (H-GCCSHPVCNVNHPEIC-NH2; disulfide 2-8, 3-16), the half-maximal inhibitory concentration (IC50) in [1], in assay [4], in assay [6], in assay [7], in assay [9] and in [12] was above 10 µM in each case. Besides, the values for the IC50 in assay [15], in assay [16] and in assay [18] were 0.00048 µM, above 10 µM and above 10 µM, respectively. Also, the inhibition is 82% in assay [2]; 98% in [3]; 76% in assay [8]; 94% in [10]; 84% in [13]; 81% in [17]. Moreover, the inhibition in assay [19] worked out at 69%; in [20] it was 81%. The same compound came in with a deltalogIC50 in [5] of -1.5. Further, the Ratio IC50 was 489 in the assay filed under Rattus norvegicus and above 50000 in the assay filed under Homo sapiens. In addition, the Activity stood at 2% in assay [11] and 6% in assay [14].
